Assay results reported in ChEMBL document CHEMBL1140127, “Enantiomeric propanolamines as selective N-methyl-D-aspartate 2B receptor antagonists” (J Med Chem, 2008).
pIC50: −log10 of the molar value. The source made the active and inactive calls. The rule behind the calls is not given here.

Tests used:
Rattus norvegicus [1] = experiment: Anticonvulsant activity in Sprague-Dawley rat assessed as inhibition of electroshock-induced tonic hind limb extension at 30 mg/kg, ip administered 30 mins before electroshock; format: functional, organism-based; parameters: dose 30 mg/kg; details: Hindlimb
Outline: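 Male Sprague–Dawley rats, 100–125 g, with 1% lidocaine dropped into each conjunctiva before maximal electroshock. Compound given ip in DMSO 30 min before the stimulus. Tested on three consecutive days: untreated on days 1 and 3, compound on day 2. Duration of tonic hind limb extension scored visually. Vehicle served as negative control and carbamazepine 60 mg/kg as positive control. ANOVA with Bonferroni post hoc test.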

[2] = molecular target: Glutamate NMDA receptor; Grin1/Grin2b (Rattus norvegicus, UniProt P35439+Q00960); experiment: Inhibition of rat recombinant NR1/NR2B receptor expressed in Xenopus oocytes assessed as inhibition of glutamate and glycine-induced evoked current by two electrode voltage clamp method; format: cell-based, Oocyte
[3] = Half life in rat plasma at 4 mg/kg, iv administered as single dose by LC-MS/MS analysis; format: ADME, organism-based; parameters: dose 4 mg/kg, route intravenous
Outline: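 Rats, n = 3, fasted overnight and given a single 4 mg/kg iv bolus via the tail vein in 2% dimethyl acetamide/98% 5% hydroxypropyl cyclodextrin. Blood collected into K-EDTA from the orbital plexus at 5, 30, 120 and 240 min. Plasma extracted with cold acetonitrile and analyzed by LC-MS/MS in MRM mode against a standard curve.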

[4] = molecular target: T1, Adrenergic receptor alpha-1 (Rattus norvegicus, UniProt P15823+P23944+P43140); experiment: Displacement of [3H]prazosin from alpha1 adrenergic receptor in rat brain; format: tissue-based
T1 sequence (P15823 whole entry): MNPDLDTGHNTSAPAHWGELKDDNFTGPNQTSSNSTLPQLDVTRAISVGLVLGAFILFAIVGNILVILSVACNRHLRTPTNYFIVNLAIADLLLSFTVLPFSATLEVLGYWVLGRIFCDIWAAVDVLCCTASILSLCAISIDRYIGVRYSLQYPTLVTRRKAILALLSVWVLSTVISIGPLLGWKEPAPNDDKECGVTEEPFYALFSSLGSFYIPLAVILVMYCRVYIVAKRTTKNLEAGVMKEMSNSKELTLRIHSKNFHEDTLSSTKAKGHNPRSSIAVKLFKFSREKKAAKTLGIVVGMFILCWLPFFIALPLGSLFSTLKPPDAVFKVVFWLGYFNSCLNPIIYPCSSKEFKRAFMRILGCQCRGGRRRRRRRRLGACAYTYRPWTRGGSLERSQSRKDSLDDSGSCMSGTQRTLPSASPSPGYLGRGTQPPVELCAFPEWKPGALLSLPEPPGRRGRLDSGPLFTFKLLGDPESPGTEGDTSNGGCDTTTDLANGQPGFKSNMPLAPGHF
T1 sequence (P23944 whole entry): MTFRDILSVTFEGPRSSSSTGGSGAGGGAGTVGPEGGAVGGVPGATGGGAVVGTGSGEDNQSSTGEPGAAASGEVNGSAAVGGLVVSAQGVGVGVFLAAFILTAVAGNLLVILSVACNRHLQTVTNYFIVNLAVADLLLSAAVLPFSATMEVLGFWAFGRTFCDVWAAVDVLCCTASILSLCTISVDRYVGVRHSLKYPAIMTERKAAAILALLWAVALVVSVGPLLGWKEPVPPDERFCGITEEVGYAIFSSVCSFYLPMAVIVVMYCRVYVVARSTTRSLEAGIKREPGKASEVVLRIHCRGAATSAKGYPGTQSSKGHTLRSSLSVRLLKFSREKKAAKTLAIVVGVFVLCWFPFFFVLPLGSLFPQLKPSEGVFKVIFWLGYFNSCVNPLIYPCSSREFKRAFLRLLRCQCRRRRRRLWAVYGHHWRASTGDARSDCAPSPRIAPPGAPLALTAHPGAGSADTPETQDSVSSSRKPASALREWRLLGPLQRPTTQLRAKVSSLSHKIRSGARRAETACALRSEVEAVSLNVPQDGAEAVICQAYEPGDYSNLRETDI
T1 sequence (P43140 whole entry): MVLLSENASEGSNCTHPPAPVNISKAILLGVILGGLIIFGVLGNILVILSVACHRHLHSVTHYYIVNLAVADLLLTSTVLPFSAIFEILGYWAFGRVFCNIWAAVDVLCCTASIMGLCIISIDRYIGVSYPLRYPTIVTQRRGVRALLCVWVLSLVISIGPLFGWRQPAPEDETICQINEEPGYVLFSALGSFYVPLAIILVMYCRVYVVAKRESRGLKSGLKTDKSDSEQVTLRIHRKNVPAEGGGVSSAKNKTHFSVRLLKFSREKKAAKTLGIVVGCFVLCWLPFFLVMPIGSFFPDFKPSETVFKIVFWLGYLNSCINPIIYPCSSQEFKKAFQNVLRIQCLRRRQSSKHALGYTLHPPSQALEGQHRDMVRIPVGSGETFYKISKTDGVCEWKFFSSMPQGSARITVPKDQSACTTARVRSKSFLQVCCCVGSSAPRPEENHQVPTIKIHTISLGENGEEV
Outline: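 Rat brain membranes; displacement of [3H]-prazosin at 4–6 concentrations, each point in duplicate. IC50 from displacement curves fitted by nonlinear least-squares regression.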

[5] = molecular target: Voltage-gated inwardly rectifying potassium channel KCNH2 (Homo sapiens, UniProt Q12809); experiment: Displacement of [3H]astemizole from human ERG expressed in HEK293 cells
[6] = tested on: Glutamate receptor ionotropic, NMDA 2B (Rattus norvegicus), Q00960 [E201R]; experiment: Inhibition of rat NR1/NR2B(E201R) mutant receptor expressed in Xenopus oocytes at 100 nM by two electrode voltage clamp method; format: cell-based; details: Oocyte
[7] = tested on: Glutamate receptor ionotropic, NMDA 1 (Rattus norvegicus), P35439 [H134A]; experiment: Inhibition of rat NR1(H134A)/NR2B mutant receptor expressed in Xenopus oocytes at 100 nM by two electrode voltage clamp method; format: cell-based; details: Oocyte
[8] = molecular target: Glutamate NMDA receptor; Grin1/Grin2b (Rattus norvegicus) (UniProt P35439+Q00960); experiment: Inhibition of rat wild type NR1/NR2B receptor expressed in Xenopus oocytes at 100 nM by two electrode voltage clamp method; format: cell-based; details: Oocyte
Mus musculus [9] = experiment: Effect on motor coordination in mouse at 0.6 mg/kg, ip administered 20 mins prior to test after 5 days by rotarod test; format: ADME, organism-based; parameters: dose 0.6 mg/kg, route intraperitoneal; details: in vivo
Outline: (§1)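 Accelerating rotarod: starts at 5 rpm, then after 10 s ramps 5 to 35 rpm over 5 min; latency to fall recorded automatically. Four trials daily, 25 min apart, for 5 days. On day 5 mice randomised and dosed ip (25% DMSO/75% saline, 5 mL/kg) 20 min before the first trial. Tester blinded; ANOVA with Dunnett's post hoc.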

Rattus norvegicus [10] = experiment: Effect on locomotor activity in Sprague-Dawley rat at 0.3 mg/kg, ip; format: functional; details: route intraperitoneal
Outline: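 Rats habituated to the test room at least 30 min, then basal horizontal activity recorded 1 h in photobeam activity chambers. Animals then dosed ip and returned to the chamber for 2 h. Vehicle group run each day. Compared with vehicle by ANOVA with Dunnett's post hoc.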

Mus musculus [11] = experiment: Effect on motor coordination in mouse at 0.3 mg/kg, ip administered 20 mins prior to test after 5 days by rotarod test; format: ADME, organism-based; parameters: dose 0.3 mg/kg, route intraperitoneal; details: in vivo; outline: as §1

Chain of Voltage-gated inwardly rectifying potassium channel KCNH2 (Q12809 whole entry): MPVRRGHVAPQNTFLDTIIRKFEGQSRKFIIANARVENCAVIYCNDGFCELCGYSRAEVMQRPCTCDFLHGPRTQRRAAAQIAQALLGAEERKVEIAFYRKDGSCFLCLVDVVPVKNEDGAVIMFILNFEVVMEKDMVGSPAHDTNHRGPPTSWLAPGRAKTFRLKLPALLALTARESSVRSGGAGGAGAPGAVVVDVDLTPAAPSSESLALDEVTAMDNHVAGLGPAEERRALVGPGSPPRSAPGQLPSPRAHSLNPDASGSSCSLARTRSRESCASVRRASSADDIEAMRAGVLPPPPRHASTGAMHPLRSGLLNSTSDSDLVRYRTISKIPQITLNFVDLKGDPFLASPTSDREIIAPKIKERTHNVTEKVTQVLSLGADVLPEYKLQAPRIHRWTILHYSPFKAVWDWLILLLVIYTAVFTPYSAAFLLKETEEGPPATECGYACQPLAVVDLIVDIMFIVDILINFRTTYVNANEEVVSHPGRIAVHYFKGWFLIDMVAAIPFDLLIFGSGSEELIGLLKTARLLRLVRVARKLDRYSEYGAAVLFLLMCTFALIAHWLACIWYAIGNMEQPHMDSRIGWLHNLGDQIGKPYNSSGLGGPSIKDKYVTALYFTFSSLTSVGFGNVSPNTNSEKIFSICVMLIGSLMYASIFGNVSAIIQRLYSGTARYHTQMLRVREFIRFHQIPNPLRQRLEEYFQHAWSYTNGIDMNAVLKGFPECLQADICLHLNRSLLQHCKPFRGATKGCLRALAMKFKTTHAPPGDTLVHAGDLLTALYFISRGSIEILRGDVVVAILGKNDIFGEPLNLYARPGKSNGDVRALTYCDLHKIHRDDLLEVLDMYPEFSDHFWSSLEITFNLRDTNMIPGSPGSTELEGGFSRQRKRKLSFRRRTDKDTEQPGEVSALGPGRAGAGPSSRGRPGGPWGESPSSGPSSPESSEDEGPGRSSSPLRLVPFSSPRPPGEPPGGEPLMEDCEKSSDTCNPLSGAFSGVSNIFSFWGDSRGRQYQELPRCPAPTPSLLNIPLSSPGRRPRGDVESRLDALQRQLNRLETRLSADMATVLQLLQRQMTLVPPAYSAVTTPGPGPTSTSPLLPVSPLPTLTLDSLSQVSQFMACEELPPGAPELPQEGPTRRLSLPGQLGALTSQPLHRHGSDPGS

| SMILES | pIC50 [2] | half-life [3] [min] | IC50 [4] [µM] | pIC50 [5] | further results |
| --- | --- | --- | --- | --- | --- |
| CS(=O)(=O)Nc1ccc(OC[C@@H](O)CN(CCO)CCc2ccc(Cl)c(Cl)c2)cc1 | 6.91 | 36 | – | – | Activity (Rattus norvegicus [1]): Active |
| CCCCN(CCc1ccc(Cl)c(Cl)c1)C[C@H](O)COc1ccc(NS(C)(=O)=O)cc1 | 6.38 | 36 | 4.9 | – | – |
| CS(=O)(=O)Nc1ccc(OC[C@@H](O)CNCCc2ccc(F)c(F)c2)cc1 | 6.45 | – | > 10 | 5.79 | – |
| CS(=O)(=O)Nc1ccc(OC[C@@H](O)CN(CCc2ccc(Cl)c(Cl)c2)Cc2ccccn2)cc1 | 5.56 | 36 | – | – | – |
| CN(CCc1ccc(Cl)c(Cl)c1)CC(O)COc1ccc(NS(C)(=O)=O)cc1 (racemic) | – | – | – | – | inhibition [6]: 4.2%; inhibition [7]: 8.9%; inhibition [8]: 67.1%; Activity (Rattus norvegicus [1]): Active |
| C[C@]12N[C@H](Cc3ccccc31)c1ccccc12 [DIZOCILPINE] | – | – | – | – | Activity (Mus musculus [9]): Toxic; Activity (Rattus norvegicus [10]): 38233; Activity (Mus musculus [11]): Toxic |
| CS(=O)(=O)Nc1ccc(OC[C@@H](O)CNCCc2ccc(Cl)c(F)c2)cc1 | 7.17 | – | > 10 | 5.72 | – |
| Cc1ccc(CCNC[C@H](O)COc2ccc(NS(C)(=O)=O)cc2)cc1C | 6.68 | – | 2.2 | 5.62 | – |
| CCN(CCc1ccc(Cl)c(Cl)c1)C[C@H](O)COc1ccc(NS(C)(=O)=O)cc1 | 7.02 | 36 | 3.5 | – | – |
| CS(=O)(=O)Nc1ccc(OC[C@@H](O)CN(CCc2ccc(Cl)c(Cl)c2)Cc2cccc(O)c2)cc1 | 6.62 | 36 | > 10 | – | – |
